Experimental data taken from PMC3875364 (Biochemistry, 2013).

Experiments:
[1] = test system: 59-nt TAR RNA / TAR DNA hairpins; assay: Gel-shift TAR RNA/DNA annealing assay; assay type: biochemical, HIV-1; conditions: for kobs: average of three trials ± SD, SD; for Fold decrease of kobs relative to WT NC: normalized for protein concentration
[2] = test system: 5′-FAM-DNA20 (20-mer single-stranded DNA); assay: Fluorescence anisotropy; assay type: binding
Method in brief: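 Binding was measured by fluorescence anisotropy. CCHC-containing constructs were reconstituted with 3 equiv zinc unless noted. Kd was fitted with a quadratic binding equation corrected for the bound/free intensity ratio.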

[3] = test system: 59-nt TAR RNA and TAR DNA; assay: Sedimentation assay of nucleic acid aggregation; assay type: biochemical, HIV-1; conditions: 0.2 mM MgCl2
Method in brief: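 Refolded 32P-TAR RNA (15 nM) and TAR DNA (45 nM) were incubated with varying protein in 20 mM HEPES pH 7.5 and 20 mM NaCl (final MgCl2 0.2 mM) for 30 min at 37 °C. Fragments were run at 10–50 μM, with or without zinc. Samples were centrifuged at 10000 rpm for 10 min, and supernatant radioactivity was counted by scintillation.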

[4] = 0.88 μM peptide, 45 nM TAR DNA, 2 mM MgCl2
[5] = 4 μM protein, 90 nM TAR DNA and 2 mM MgCl2

Q: For “NC(1-14): HIV-1 NC fragment, residues 1-14, basic N-terminal domain”, which “Final % Annealing” value ([1]; 20 μM peptide, 15 nM TAR RNA, 45 nM TAR DNA, 0.2 mM MgCl2, 37 °C, 30 min) is on record?
A: Its value is 3%.

Q: What about the “Final % Annealing” value ([1]; 50 μM peptide, 15 nM TAR RNA, 45 nM TAR DNA, 0.2 mM MgCl2, 37 °C, 30 min) of the same substance?
A: The value was “did not change appreciably”.

Q: And the “Binding to 5′-FAM-DNA20 (in words)” value ([2]; FA, no zinc acetate)?
A: The value was “no binding could be detected”.

Q: How did the “RNA annealed at 30 sec” value ([1]; 0.88 μM peptide, 45 nM TAR DNA, 0.2 mM MgCl2) turn out when “NC(1-35): HIV-1 NC fragment, residues 1-35, purchased from Genscript” was run?
A: The value was ~ 75%.

Q: What about the “Final % Annealing” value [1, 4] of the same substance?
A: Its value is 54%.

Q: What about the kobs [1, 4] of the same substance?
A: Its kobs is 0.17 ± 0.07 min⁻¹.

Q: What about the “Fold decrease of kobs relative to WT NC” value ([1]; 0.88 μM peptide, 2 mM MgCl2) of the same substance?
A: Its value is 1.3 fold.

Q: What about the “Fold higher affinity of zinc-bound form relative to zinc-less variant” value ([2]; 5′-FAM-DNA20) of the same substance?
A: The value was 2- to 3 fold.

Q: What about the “Fold lower ss DNA binding affinity than WT NC” value ([2]; 5′-FAM-DNA20, 50 mM NaCl) of the same substance?
A: Its value is at most 2 fold.

Q: And the Kd ([2]; read-out: Apparent binding dissociation constant Kd to 5′-FAM-DNA20, FA, 20 nM DNA, 20 mM HEPES pH 7.5, 50 mM NaCl, 5 mM β-mercaptoethanol, 10 μM TCEP, 1 μM zinc acetate, 30 min, 25 °C, average of three trials ± SD, SD)?
A: Its Kd is 86 ± 19 nM.

Q: What about the “Nucleic acid aggregation (in words)” value [3] of the same substance?
A: The value was “essentially complete aggregation”.

Q: For “WT (zinc-less): full-length HIV-1 NC not reconstituted with zinc”, which “Final % Annealing” value [1, 5] is on record?
A: The value was 22%.

Q: What about the kobs [1, 5] of the same substance?
A: Its kobs is 0.07 ± 0.02 min⁻¹.

Q: And the “Fold decrease of kobs relative to WT NC” value [1, 5]?
A: Its value is 2 fold.
